Compound activity as filed in PubChem.
RanGTP-Imp inh = inhibitors of RanGTP-importin-beta interaction, primary screen, biochemical, FRET, CFP-Ran, YFP-importin-beta, homogeneous | inhibition, % (no concentration beside the values) | cell-free CFP-Ran/YFP-importin-beta FRET ratio | actives 1.1% (n = 300,000);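 active = more than half of the replicate wells show a fall in the fluorescence ratio signal beyond about 16%, limit read from the data, passing the limit was not always enough; inconclusive = exactly half of the replicate wells pass the set limit; inactive = fewer than half of replicates pass the limit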
Runt-SMMHC FRET = blocks binding of human RUNX1 Runt domain to CBFb-SMMHC | actives 0.74% (n = 220,000) | Cerulean-Runt/Venus-CBFb-SMMHC FRET ratio 530/480, 1 h | inhibition, % at 20 µM | Q01196+Q13951;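 active = mean inhibition across duplicate retests at 20 µM reaching about 50%, limit read from the data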;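 note: inhibitors lower the FRET ratio by blocking Runt binding to CBFb-SMMHC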
Target sequence (Q01196 whole entry, looked up, the tested form may be a part): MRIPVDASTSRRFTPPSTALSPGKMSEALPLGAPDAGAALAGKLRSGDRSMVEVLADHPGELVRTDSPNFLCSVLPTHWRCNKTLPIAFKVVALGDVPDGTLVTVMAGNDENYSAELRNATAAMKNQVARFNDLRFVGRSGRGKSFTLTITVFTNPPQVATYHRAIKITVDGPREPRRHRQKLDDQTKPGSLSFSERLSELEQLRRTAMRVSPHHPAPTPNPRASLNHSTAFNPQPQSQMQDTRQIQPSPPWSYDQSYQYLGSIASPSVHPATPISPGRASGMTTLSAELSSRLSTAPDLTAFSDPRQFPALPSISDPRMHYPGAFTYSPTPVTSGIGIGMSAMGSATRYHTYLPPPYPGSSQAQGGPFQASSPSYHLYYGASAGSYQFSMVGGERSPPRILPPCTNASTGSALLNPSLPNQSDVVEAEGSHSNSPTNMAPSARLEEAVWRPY
Target sequence (Q13951 whole entry, looked up, the tested form may be a part): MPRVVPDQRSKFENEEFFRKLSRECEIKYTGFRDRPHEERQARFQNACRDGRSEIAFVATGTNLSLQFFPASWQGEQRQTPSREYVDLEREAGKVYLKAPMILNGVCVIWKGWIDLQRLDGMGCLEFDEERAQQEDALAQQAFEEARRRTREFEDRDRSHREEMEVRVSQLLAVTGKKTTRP
Hck-Nef inh = human Hck-Nef kinase inhibition; inhibition, % at 20 µM; P08631; Recombinant Hck-YEEI plus Nef, Z-Lyte FRET kinase assay; actives 0.68% (n = 220,000);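 active = Hck-Nef kinase inhibition above about 50%, limit read from the data; inactive = inhibition below that limit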
CaV13 ICDI inh = Disruptors of the CACNA1D IQ motif to Ca2+-dependent inactivation inhibitor domain association, primary screening, Förster resonance energy transfer in intact living …; HEK cells, CFP/YFP FRET ICDI-IQ, plate reader, 10 min; percent FRET-ratio fall versus neutral wells; inhibition, % at 12.3 µM; actives 0.098% (n = 340,000); AID 743397;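 active = mean replicate inhibition of at least 30% and at least 1% of replicates passing that level; inconclusive = only one of the two criteria is met; inactive = neither criterion is met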
Runt-CBFb FRET = blocks binding of human RUNX1 Runt domain to CBFb; Q01196+Q13951; Cerulean-Runt/Venus-CBFb FRET ratio 530/480, 1 h; inhibition, % at 20 µM; actives 0.46% (n = 220,000); AID 1496;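 active = inhibition over about 50% at 20 µM in the single-dose screen, limit read from the data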
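Measured by: fluorescence energy transfer, 422 nm excitation, 530/480 nm emission; Assay system: Cerulean-Runt domain; Medium: Tris pH 7.5 buffer with BSA; Measure: loss of energy transfer signal; Controls: 5 µM unlabeled CBFb as full-inhibition high control; Incubation: protein complex preformed 1 h, compound exposure 1 h, room temperature, dark.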
A number is an active result; i = inactive; ? = inconclusive; nt = no result shown. A selection: hits, their analogues and other compounds. The true share with any hit is near 1.5%.

SMILES	RanGTP-Imp inh	Runt-SMMHC FRET	Hck-Nef inh	CaV13 ICDI inh	Runt-CBFb FRET
O=C(COC(=O)c1cc(S(=O)(=O)Nc2ccccc2Cl)ccc1O)Nc1ccc(F)c(F)c1F	nt	nt	nt	i	nt
COc1ccccc1NS(=O)(=O)c1cc(NC(=O)c2cccs2)ccc1N1CCCCC1	i	i	i	i	i
N#Cc1c(NC(=O)CSc2ncc(-c3ccccc3)n2CC2CCCO2)sc2c1CCCC2 (centres undefined)	i	72.9	i	i	i
COc1ccc(Cn2c(-c3ccc(OC)cc3)nc3c(c(=O)c4ccccc4n3C)c2=O)cc1	i	i	i	nt	i
Cc1cccn2c(=O)c(/C=C(\C#N)C(=O)NC3CCS(=O)(=O)C3)c(N3CCC(C)CC3)nc12 (centres undefined)	84	63	i	i	i
CC(=O)Nc1nn(C)c2nc3cc(C)ccc3cc12	i	i	i	i	i
CCCN=C1N/C(=C\c2ccco2)C(=O)N1c1ccccc1	i	i	i	nt	i
Cc1ccccc1C1CC(=O)c2ccccc2C1C (centres undefined)	nt	nt	nt	i	nt
Cc1ccc(N(C)S(=O)(=O)c2ccc3c(c2)NC(=O)C(C)S3)cc1 (centres undefined)	i	nt	nt	i	nt
CC(=O)Nc1sc2c(c1C(N)=O)CCN(Cc1ccccc1)C2	162	130	i	i	i
Cc1cccn2c(=O)c(/C=C3\SC(=S)NC3=O)c(NCCCN3CCOCC3)nc12	35.4	i	i	i	i
N=c1c(C(=O)NCC2CCCO2)cc2c(=O)n3ccccc3nc2n1Cc1ccc(F)cc1 (centres undefined)	178.5	nt	nt	i	nt
CCOc1cccc(NC(=O)/C(C#N)=C\c2cn(CC(=O)O)c3ccccc23)c1	27.8	nt	nt	i	nt
N#Cc1c(NCCO)nc(NCc2ccccc2)c2c1CCN(Cc1ccccc1)C2	136.9	79.3	i	nt	i
CCOC(=S)SCc1cn2ccccc2n1	i	i	i	i	nt
COCCOC(=O)C(C#N)c1nc2ccccc2nc1N1CCCC1 (centres undefined)	i	i	i	i	i
COCC(=O)N1CCCN(c2nc3c(C)cccc3cc2C#N)CC1	57	i	i	i	i
COCc1c(C(=O)N2CCN(c3ccccc3C)CC2)oc2ccccc12	nt	nt	nt	i	nt
CCCCCCc1cc2cc(-c3nnc(-c4ccccc4O)o3)c(=O)oc2cc1O	159	i	i	i	i
COc1ccc(C(=O)NN=C2CCCC2)cc1	28.5	nt	nt	i	nt
Cc1ccc(S(=O)(=O)N(CC(=O)N2CCOCC2)CC(=O)N2CCOCC2)cc1	32.3	i	i	i	i
COc1ccc(/C=N/NC(=O)c2ccccc2O)cc1Cn1cc([N+](=O)[O-])cn1	i	i	i	i	i
Cc1cc(Nc2ccc(F)cc2)c2ccccc2n1	nt	nt	nt	i	nt
CC1(C)CCC[C@]2(C)[C@H]3Cc4cc(O)ccc4O[C@]3(C)CC[C@@H]12	nt	nt	nt	i	nt
CSc1nc(C)c(C(=O)C[n+]2ccccc2)cc1C#N	i	i	i	i	i
SMILES	RanGTP-Imp inh	Runt-SMMHC FRET	Hck-Nef inh	CaV13 ICDI inh	Runt-CBFb FRET
CC(=O)Nc1ccc(N/C=C(\C=O)c2nc3ccccc3o2)cc1	i	i	i	i	i
CCOC(=O)c1c(N)sc2c1CCN(CCc1ccccc1)C2	72	nt	nt	i	nt
Cc1cc(NCCN2CCOCC2)n2nc(C)c(-c3ccccc3)c2n1	i	i	i	nt	i
CCCCCCc1cc2cc(C(=O)Nc3ccccc3OC)c(=O)oc2cc1O	93	63	i	i	133
COc1cc(NS(=O)(=O)c2ccc(N/C=C\C(=O)c3ccc(F)cc3)cc2)nc(OC)n1	i	72	i	i	i
CN1CCc2c(sc(N)c2C(=O)O)C1	50	144	i	i	75
N#CC1=C(N)SC(N)=C(C#N)C1CCC1CCCCC1	51	i	i	nt	i
COc1ccc(-c2ccc(-c3noc(-c4ccccc4C)n3)c(OC)n2)cc1	23	i	i	i	i
Cc1noc(C)c1C(=O)Nc1sc(C)c(-c2ccccc2)c1C#N	109.7	i	i	i	i
COc1ccc(F)cc1-c1cc(C(=O)NCc2cccc(Cl)c2)[nH]n1	nt	nt	nt	i	nt
COc1ccc(CCC(=O)Nc2sccc2C#N)cc1	i	i	59.3	i	i
O/N=C(/c1ccc(F)cc1)C1CC1c1c(F)cccc1Cl (centres undefined)	i	nt	nt	i	nt
Cc1nc2c([nH]1)C1(CCN(Cc3ccccc3)CC1)C(C#N)=C(N)O2	nt	90	i	nt	i
